Reference: ChEMBL document CHEMBL1649155, “Antimicrobial activity of curcumin against Helicobacter pylori isolates from India and during infections in mice” (2009)
≈ marks a conversion by molar mass, not a printed value. Calls of active or inactive are those of the source. The rule behind the calls is not given here.

What was measured:
Helicobacter pylori [1] = test: Antimicrobial activity against Helicobacter pylori L1675 by agar dilution method; format: functional
Procedure, shortened: (§1)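 Agar dilution on BHI agar with 5% horse serum. Isolates were grown 3 days under microaerophilic conditions and restreaked for 24 h. Cells were suspended in PBS to OD600 0.1, and 10 μl was spotted onto agar with curcumin at final 50–5 μg/ml (DMSO stock). Plain and DMSO-containing agar served as growth controls. Plates ran 5 days at 37°C microaerophilic. MIC is the lowest concentration with no visible growth.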

Helicobacter pylori [2] = test: Antimicrobial activity against Helicobacter pylori ATCC 43504 by agar dilution method; format: functional; procedure, shortened: as §1
Helicobacter pylori [3] = test: Antimicrobial activity against Helicobacter pylori clinical isolate by agar dilution method; format: functional; procedure, shortened: as §1
[4] = Antimicrobial activity against Helicobacter pylori 26695 by agar dilution method; format: functional
Helicobacter pylori [5] = test: Antimicrobial activity against Helicobacter pylori PG139 by agar dilution method; format: functional; procedure, shortened: as §1
Helicobacter pylori [6] = test: Antimicrobial activity against Helicobacter pylori PG156 by agar dilution method; format: functional; procedure, shortened: as §1
Helicobacter pylori [7] = test: Antimicrobial activity against Helicobacter pylori PG233 by agar dilution method; format: functional; procedure, shortened: as §1
Helicobacter pylori [8] = test: Antimicrobial activity against Helicobacter pylori AM1 infected in C57BL/6 mouse assessed as decreased bacterial gene vacA expression at 25 mg/kg, po administered 2 weeks post infection for 7 days measured after 1 week by PCR; format: functional, organism-based; set-up: dose 25 mg/kg
Helicobacter pylori [9] = test: Antimicrobial activity against Helicobacter pylori SS1 infected in C57BL/6 mouse assessed as decreased bacterial gene vacA expression at 25 mg/kg, po administered 2 weeks post infection for 7 days measured after 1 week by PCR; format: functional, organism-based; set-up: dose 25 mg/kg
Helicobacter pylori [10] = test: Antimicrobial activity against Helicobacter pylori SS1 infected in C57BL/6 mouse assessed as restoration of epithelial layer of gastric tissue at 25 mg/kg, po administered 2 weeks post infection for 7 days measured after 1 week; format: functional, organism-based; set-up: dose 25 mg/kg; conditions: Stomach
Procedure, shortened: (§2)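 C57BL/6 mice were inoculated intragastrically with SS1, with PBS controls. Two weeks after the final inoculation, curcumin 25 mg/kg was fed orally for 7 consecutive days before sacrifice. Body and pyloric stomach tissue was formalin-fixed and paraffin-embedded, and 5 μm sections were stained with hematoxylin and eosin and examined at ×10 and ×20.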

Helicobacter pylori [11] = test: Antimicrobial activity against Helicobacter pylori SS1 infected in C57BL/6 mouse assessed as inhibition of disruption in submucosal and muscularis mucosal layer of gastric tissue at 25 mg/kg, po administered 2 weeks post infection for 7 days measured after 1 week; format: functional, organism-based; set-up: dose 25 mg/kg; conditions: Stomach; procedure, shortened: as §2
Helicobacter pylori [12] = test: Antimicrobial activity against Helicobacter pylori SS1 infected in C57BL/6 mouse assessed as decrease in glandular atrophy at 25 mg/kg, po administered 2 weeks post infection for 7 days measured after 1 week; format: functional, organism-based; set-up: dose 25 mg/kg; procedure, shortened: as §2
Helicobacter pylori [13] = test: Antimicrobial activity against Helicobacter pylori SS1 infected in C57BL/6 mouse assessed as inhibition of inflammatory cell infiltration at 25 mg/kg, po administered 2 weeks post infection for 7 days measured after 1 week; format: functional, organism-based; set-up: dose 25 mg/kg; procedure, shortened: as §2

COc1cc(/C=C/C(=O)CC(=O)/C=C/c2ccc(O)c(OC)c2)ccc1O [CURCUMIN]
MIC (Helicobacter pylori [1]): 50 µg/mL (≈ 136 µM) | MIC (Helicobacter pylori [2]): 15 µg/mL (≈ 40.7 µM) | MIC (Helicobacter pylori [3]): 5 µg/mL (≈ 13.6 µM) | MIC [4]: 20 µg/mL (≈ 54.3 µM) | MIC (Helicobacter pylori [5]): 5 µg/mL (≈ 13.6 µM) | MIC (Helicobacter pylori [6]): 30 µg/mL (≈ 81.4 µM) | MIC (Helicobacter pylori [7]): 5 µg/mL (≈ 13.6 µM) | Activity (Helicobacter pylori [8]): Active | Activity (Helicobacter pylori [9]): Active | Activity (Helicobacter pylori [10]): Active | Activity (Helicobacter pylori [11]): Active | Activity (Helicobacter pylori [12]): Active | Activity (Helicobacter pylori [13]): Active

CC1(C)S[C@@H]2[C@H](NC(=O)[C@H](N)c3ccc(O)cc3)C(=O)N2[C@H]1C(=O)O [AMOXICILLIN]
MIC (Helicobacter pylori [2]): 0.03 µg/mL (≈ 0.0821 µM) | MIC (Helicobacter pylori [3]): 0.03 µg/mL (≈ 0.0821 µM)

CC[C@H]1OC(=O)[C@H](C)[C@@H](O[C@H]2C[C@@](C)(OC)[C@@H](O)[C@H](C)O2)[C@H](C)[C@@H](O[C@@H]2O[C@H](C)C[C@H](N(C)C)[C@H]2O)[C@](C)(OC)C[C@@H](C)C(=O)[C@H](C)[C@@H](O)[C@]1(C)O [CLARITHROMYCIN]
MIC (Helicobacter pylori [2]): 0.02 µg/mL (≈ 0.0267 µM) | MIC (Helicobacter pylori [3]): 0.02 µg/mL (≈ 0.0267 µM)
